Activity calls are given as the source filed them. The rule behind the calls is not given here.
Assays:
[1] = tested on: Cryptococcus neoformans; test: Antimelanogenic activity in non-melanized Cryptococcus neoformans var. grubii assessed as inhibition of pigmentation at 200 ug/mL after 10 days by microtiter plate assay in presence of 1 mM catecholamine; assay type: functional
Outline: (§1)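 Broth assay in microtiter plates. An overnight culture of non-melanized C. neoformans var. grubii is diluted in fresh defined minimal medium to OD about 0.010–0.020. It is exposed to single sublethal concentrations (from DMSO; cells/DMSO control) in medium with 1 mM catecholamine (epinephrine, dopamine or L-dopa) at 30 °C. Pigmentation is scored visually at 10 days, with an additional check at 21 days.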

[2] = tested on: Cryptococcus neoformans; test: Antimelanogenic activity in non-melanized Cryptococcus neoformans var. grubii assessed as inhibition of pigmentation at 0.5 ug/mL after 10 days by microtiter plate assay in presence of 1 mM catecholamine; assay type: functional
Outline: (§2)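 Overnight non-melanized culture diluted in fresh defined minimal medium to OD about 0.010–0.020. Cells were exposed to compound from DMSO stock in microtiter wells containing 1 mM catecholamine (epinephrine, dopamine or L-dopa) and grown 10 days at 30 °C. Melanization/pigmentation was scored visually against cell-only and DMSO controls.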

[3] = tested on: Cryptococcus neoformans; test: Antimelanogenic activity in Cryptococcus neoformans var. grubii assessed as halo diameter surrounded by non-melanized cells at 20 ug after 6 to 8 days by halo assay in presence of epinephrine; assay type: functional; conditions: read-out: DIZ
Outline: (§3)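 Paper-disk diffusion halo assay on a lawn of C. neoformans (MAT α; var. grubii H99 serotype A, var. gattii serotype B). Medium is defined minimal medium agar with 1 mM catecholamine (L-dopa, dopamine or epinephrine). Compound is delivered from DMSO stock onto 6.5 mm disks, which are dried 3 h at RT. Incubation is 30 °C for 6–8 days. The read-out is halo diameter (mm), with the halo checked for non-melanized cells.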

[4] = tested on: Cryptococcus gattii; test: Antimelanogenic activity in Cryptococcus neoformans var. gattii assessed as halo diameter surrounded by non-melanized cells at 20 ug after 6 to 8 days by halo assay in presence of L-dopa; assay type: functional, Cryptococcus bacillisporus; conditions: read-out: DIZ; outline: as §3
[5] = tested on: Cryptococcus neoformans; test: Antimelanogenic activity in non-melanized Cryptococcus neoformans var. grubii assessed as inhibition of pigmentation at 0.8 ug/mL after 21 days by microtiter plate assay in presence of 1 mM catecholamine; assay type: functional; outline: as §1
[6] = tested on: Cryptococcus neoformans; test: Antimelanogenic activity in non-melanized Cryptococcus neoformans var. grubii assessed as delay of melanization by drop test assay in presence of 1 mM L-dopa; assay type: functional
Outline: (§4)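 Drop test. C. neoformans culture at 10^7 cells/mL is dosed with compound at 0, 0.06, 0.2, 0.6 and 2 μM. It is dropped onto defined minimal medium plates with 1 mM L-dopa and incubated at 30 °C until melanization occurs. The read-out is the onset day of melanization.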

[7] = tested on: Cryptococcus gattii; test: Antimelanogenic activity in Cryptococcus neoformans var. gattii assessed as halo diameter surrounded by non-melanized cells at 20 ug after 6 to 8 days by halo assay in presence of dopamine; assay type: functional, Cryptococcus bacillisporus; conditions: read-out: DIZ; outline: as §3
[8] = Inhibition of laccase in Cryptococcus neoformans var. grubii assessed as production of dopachrome using 100 uM epinephrine as substrate preincubated for 30 mins before substrate addition
Outline: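 Whole-cell laccase assay. C. neoformans var. grubii is grown in asparagine salts without glucose to raise laccase, then permeabilized with toluene-ethanol (1:4). Inhibitor (0–1 mM range) is preincubated for 30 min before adding 100 μM epinephrine. Dopachrome is read at 480 nm. IC50 is the mean of two experiments with SE; NaN3 is the positive control.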

[9] = tested on: Cryptococcus neoformans; test: Antimelanogenic activity in Cryptococcus neoformans var. grubii assessed as halo diameter surrounded by non-melanized cells at 20 ug after 6 to 8 days by halo assay in presence of dopamine; assay type: functional; conditions: read-out: DIZ; outline: as §3
[10] = tested on: Cryptococcus neoformans; test: Antimelanogenic activity in non-melanized Cryptococcus neoformans var. grubii assessed as onset day of melanization at 0.06 uM by drop test assay in presence of 1 mM L-dopa (reference value: 6 days); assay type: functional; outline: as §4
[11] = tested on: Cryptococcus neoformans; test: Antimelanogenic activity in non-melanized Cryptococcus neoformans var. grubii assessed as onset day of melanization at 0.6 uM by drop test assay in presence of 1 mM L-dopa (reference value: 6 days); assay type: functional; outline: as §4
[12] = tested on: Cryptococcus neoformans; test: Antimelanogenic activity in Cryptococcus neoformans var. grubii assessed as halo diameter surrounded by non-melanized cells at 20 ug after 6 to 8 days by halo assay in presence of L-dopa; assay type: functional; conditions: read-out: DIZ; outline: as §3
[13] = target: T1, Laccase (Trametes versicolor, UniProt O94222); test: Inhibition of Trametes versicolor laccase assessed as production of dopachrome using 200 uM dopamine as substrate preincubated for 30 mins before substrate addition
T1 sequence (O94222 whole entry): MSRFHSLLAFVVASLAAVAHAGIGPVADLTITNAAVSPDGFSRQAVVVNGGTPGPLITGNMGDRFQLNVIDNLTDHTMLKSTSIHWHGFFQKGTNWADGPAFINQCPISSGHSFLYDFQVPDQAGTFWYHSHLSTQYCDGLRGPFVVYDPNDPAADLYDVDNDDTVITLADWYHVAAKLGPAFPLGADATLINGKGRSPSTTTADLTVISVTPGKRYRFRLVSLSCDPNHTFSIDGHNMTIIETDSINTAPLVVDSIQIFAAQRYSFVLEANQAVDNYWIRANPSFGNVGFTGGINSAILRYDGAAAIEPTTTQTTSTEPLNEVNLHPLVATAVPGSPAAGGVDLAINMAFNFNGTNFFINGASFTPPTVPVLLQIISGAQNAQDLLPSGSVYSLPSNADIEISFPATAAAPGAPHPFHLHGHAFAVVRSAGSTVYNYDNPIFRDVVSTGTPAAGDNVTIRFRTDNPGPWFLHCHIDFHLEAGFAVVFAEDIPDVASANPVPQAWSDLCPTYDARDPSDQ
Outline: (§5)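 Cell-free assay with purified Trametes versicolor laccase. Inhibitor (0–1 mM range) is preincubated with the enzyme for 30 min before substrate is added. Substrates are epinephrine 100 μM, dopamine 200 μM or L-dopa 300 μM. Dopachrome formation is monitored colorimetrically at 480 nm. IC50 is taken from dose-response curves, mean of two experiments with SE; NaN3 is the positive control.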

[14] = tested on: Cryptococcus neoformans; test: Antimelanogenic activity in Cryptococcus neoformans var. grubii assessed as halo diameter surrounded by non-melanized cells at 10 ug after 6 days by halo assay in presence of 1 mM L-dopa; assay type: functional; outline: as §3
[15] = target: T1, Laccase; test: Inhibition of Trametes versicolor laccase assessed as production of dopachrome using 300 uM L-dopa as substrate preincubated for 30 mins before substrate addition; outline: as §5
[16] = tested on: Cryptococcus neoformans; test: Antimelanogenic activity in non-melanized Cryptococcus neoformans var. grubii assessed as onset day of melanization at 2 uM by drop test assay in presence of 1 mM L-dopa (reference value: 6 days); assay type: functional; outline: as §4
[17] = target: T1, Laccase; test: Inhibition of Trametes versicolor laccase assessed as production of dopachrome using 100 uM epinephrine as substrate preincubated for 30 mins before substrate addition; outline: as §5
[18] = tested on: Cryptococcus gattii; test: Antimelanogenic activity in Cryptococcus neoformans var. gattii assessed as halo diameter surrounded by non-melanized cells at 20 ug after 6 to 8 days by halo assay in presence of epinephrine; assay type: functional, Cryptococcus bacillisporus; conditions: read-out: DIZ; outline: as §3
[19] = tested on: Cryptococcus neoformans; test: Antimelanogenic activity in non-melanized Cryptococcus neoformans var. grubii assessed as inhibition of pigmentation at 0.8 ug/mL after 10 days by microtiter plate assay in presence of 1 mM catecholamine; assay type: functional; outline: as §1
[20] = tested on: Cryptococcus gattii; test: Antimelanogenic activity in Cryptococcus neoformans var. gattii assessed as halo diameter surrounded by non-melanized cells at 10 ug after 6 days by halo assay in presence of 1 mM L-dopa; assay type: functional, Cryptococcus bacillisporus; outline: as §3
[21] = tested on: Human immunodeficiency virus; test: Inhibition of DNA polymerase activity of HIV reverse transcriptase at 10 uM
[22] = tested on: Cryptococcus gattii; test: Antifungal activity in Cryptococcus neoformans var. gattii assessed as clear halo diameter at 20 ug after 6 to 8 days by halo assay in presence of dopamine; assay type: functional, Cryptococcus bacillisporus; conditions: read-out: DIZ
Outline: (§6)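 Paper-disk diffusion halo assay on lawns of C. neoformans (MAT α; var. grubii H99 serotype A, var. gattii serotype B) in defined minimal medium agar with 1 mM catecholamine (L-dopa, dopamine or epinephrine). Compounds were dissolved in DMSO and applied to 6.5 mm disks, which were dried 3 h at RT. Plates were incubated at 30 °C for 6–8 days and the clear halo diameter was measured in mm.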

[23] = tested on: Cryptococcus neoformans; test: Antimelanogenic activity in non-melanized Cryptococcus neoformans var. grubii assessed as inhibition of pigmentation at 0.0625 ug/mL after 10 days by microtiter plate assay in presence of 1 mM catecholamine; assay type: functional; outline: as §2
[24] = tested on: Cryptococcus gattii; test: Antifungal activity in Cryptococcus neoformans var. gattii assessed as clear halo diameter at 2 ug after 6 days by halo assay in presence of 1 mM L-dopa; assay type: functional, Cryptococcus bacillisporus; outline: as §6
[25] = tested on: Cryptococcus neoformans; test: Antifungal activity in Cryptococcus neoformans var. grubii assessed as clear halo diameter at 20 ug after 6 to 8 days by halo assay in presence of epinephrine; assay type: functional; conditions: read-out: DIZ; outline: as §6
[26] = tested on: Cryptococcus neoformans; test: Antifungal activity in Cryptococcus neoformans var. grubii assessed as clear halo diameter at 20 ug after 6 to 8 days by halo assay in presence of dopamine; assay type: functional; conditions: read-out: DIZ; outline: as §6
[27] = tested on: Cryptococcus gattii; test: Antifungal activity in Cryptococcus neoformans var. gattii assessed as clear halo diameter at 20 ug after 6 to 8 days by halo assay in presence of epinephrine; assay type: functional, Cryptococcus bacillisporus; conditions: read-out: DIZ; outline: as §6
[28] = tested on: Cryptococcus neoformans; test: Antifungal activity in Cryptococcus neoformans var. grubii assessed as clear halo diameter at 2 ug after 6 days by halo assay in presence of 1 mM L-dopa; assay type: functional; outline: as §6
[29] = tested on: Cryptococcus neoformans; test: Antifungal activity in Cryptococcus neoformans var. grubii assessed as clear halo diameter at 20 ug after 6 to 8 days by halo assay in presence of L-dopa; assay type: functional; conditions: read-out: DIZ; outline: as §6
[30] = tested on: Cryptococcus gattii; test: Antifungal activity in Cryptococcus neoformans var. gattii assessed as clear halo diameter at 20 ug after 6 to 8 days by halo assay in presence of L-dopa; assay type: functional, Cryptococcus bacillisporus; conditions: read-out: DIZ; outline: as §6

O=C(O)CNCP(=O)(O)O
Activity [1]: inactive

Clc1ccc(COC(Cn2ccnc2)c2ccc(Cl)cc2Cl)c(Cl)c1 (centres undefined)
Activity [2]: inactive

CC[C@H]1CCCC[C@@]2(C[C@@H]3CC[C@@H]4[C@H](C(=O)OCCCCCCCCCCCCCCCC(=O)N(CCCN)CCCCN)[C@]5(CCC[C@@H](C)O5)NC(=[N+]34)N2)O1.[Cl-] [PTILOMYCALIN A]
zone of inhibition at 20 µg/disc [3]: 12 mm
zone of inhibition at 20 µg/disc [4]: 17 mm
Activity [5]: Active
Activity [6]: Dose-dependent effect
zone of inhibition at 20 µg/disc [7]: 18 mm
IC50 [8]: 7.3 µM
zone of inhibition at 20 µg/disc [9]: 15 mm
Time [10]: 9 days
Time [11]: 20 days
zone of inhibition at 20 µg/disc [12]: 17 mm
IC50 [13]: 4.9 µM
diameter of the inhibition zone (DIZ) [14]: 13.5 mm
IC50 [15]: 5.8 µM
Time [16]: 25 days
IC50 [17]: 4.7 µM
zone of inhibition at 20 µg/disc [18]: 12 mm
Activity [19]: Active
diameter of the inhibition zone (DIZ) [20]: 9.5 mm
inhibition [21]: 60%

[N-]=[N+]=[N-] [SODIUM AZIDE]
IC50 [8]: 329 µM
IC50 [13]: 257 µM
IC50 [15]: 279 µM
IC50 [17]: 263 µM

C[C@@H]1[C@H](O)[C@@H](C)/C=C/C=C/C=C/C=C/C=C/C=C/C=C/[C@H](O[C@@H]2O[C@H](C)[C@@H](O)[C@H](N)[C@@H]2O)C[C@@H]2O[C@](O)(C[C@@H](O)C[C@@H](O)[C@H](O)CC[C@@H](O)C[C@@H](O)CC(=O)O[C@H]1C)C[C@H](O)[C@H]2C(=O)O [AMPHOTERICIN B]
zone of inhibition at 20 µg/disc [22]: 22 mm
Activity [23]: inactive
diameter of the inhibition zone (DIZ) [24]: 10 mm
zone of inhibition at 20 µg/disc [25]: 18 mm
zone of inhibition at 20 µg/disc [26]: 18 mm
zone of inhibition at 20 µg/disc [27]: 18 mm
diameter of the inhibition zone (DIZ) [28]: 15.5 mm
zone of inhibition at 20 µg/disc [29]: 21 mm
zone of inhibition at 20 µg/disc [30]: 17 mm

Reference: ChEMBL document CHEMBL1914291, “Ptilomycalin A inhibits laccase and melanization in Cryptococcus neoformans” (Bioorg Med Chem, 2011)
